Values after ≈ are worked out from the molar mass of the structure shown.
Columns and labels:
[1] = Plasma protein binding in human at 5 uM after 4 hrs by rapid equilibrium dialysis method; type: ADME, cell-free; conditions: read-out: PPB (converted)
[2] = Plasma protein binding in beagle dog at 5 uM after 4 hrs by rapid equilibrium dialysis method; type: ADME, cell-free, Canis lupus familiaris; conditions: read-out: PPB (converted)
[3] = Aqueous solubility in fasted state simulated intestinal fluid at pH 6.5 by LC/UV analysis; type: physicochemical
[4] = test system: Hepatitis C virus; experiment: Antiviral activity against Hepatitis C virus genotype 1a infected in human HuH7 cells after 48 hrs by luciferase reporter gene assay; type: functional, organism-based, Hepacivirus hominis; conditions: subtype 1a, Huh-7, 48 h
[5] = test system: Hepatitis C virus; experiment: Antiviral activity against Hepatitis C virus genotype 1b expressing NS4B H94N mutant infected in human HuH7 cells after 48 hrs by luciferase reporter gene assay; type: functional, organism-based, Hepacivirus hominis; conditions: Huh-7, 48 h
[6] = Clearance in CD rat at 1 mg/kg, iv by LC/MS/MS analysis; type: ADME, organism-based; set-up: dose 1 mg/kg, route intravenous; conditions: in vivo
Summary of the method: (§1)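 Intravenous dose of 1 mg/kg in DMSO/20% HP-β-CD (10:90) (n = 4). Clearance, Vdss and t1/2 were derived from the plasma concentration–time profiles.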

[7] = test system: Hepatitis C virus; experiment: Antiviral activity against Hepatitis C virus genotype 1b infected in human HuH7 cells after 48 hrs by luciferase reporter gene assay; type: functional, organism-based, Hepacivirus hominis; conditions: Huh-7, 48 h
[8] = test system: Liver microsome; experiment: Drug metabolism in rat liver microsomes assessed as generation of reactive metabolites at 10 uM after 30 mins by glutathione-trapping assay; type: ADME; conditions: 0.5 h
Summary of the method: (§2)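 Rat and human liver microsomes were incubated with compound, and a glutathione-trapping assay was used to detect reactive metabolites.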

[9] = Oral bioavailability in cynomolgus monkey at 5 mg/kg by LC/MS/MS analysis; type: ADME, organism-based, Macaca fascicularis; conditions: in vivo
Summary of the method: (§3)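 Oral dose of 5 mg/kg in DMSO/20% HP-β-CD (10:90), with a matching iv group for bioavailability. Plasma concentration–time profiles gave AUC0−∞ and F.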

[10] = Half life in CD-1 mouse at 1 mg/kg, iv by LC/MS/MS analysis; type: ADME, organism-based; set-up: dose 1 mg/kg, route intravenous; conditions: in vivo; summary of the method: as §1
[11] = Half life in beagle dog at 1 mg/kg, iv by LC/MS/MS analysis; type: ADME, organism-based, Canis lupus familiaris; set-up: dose 1 mg/kg, route intravenous; conditions: in vivo; summary of the method: as §1
[12] = Plasma protein binding in cynomolgus monkey at 5 uM after 4 hrs by rapid equilibrium dialysis method; type: ADME, cell-free, Macaca fascicularis; conditions: read-out: PPB (converted)
[13] = Volume of distribution at steady state in CD rat at 1 mg/kg, iv by LC/MS/MS analysis; type: ADME, organism-based; set-up: dose 1 mg/kg, route intravenous; conditions: in vivo, read-out: Vdss; summary of the method: as §1
[14] = target: T1, Cytochrome P450 1A2 (Homo sapiens, UniProt P05177); experiment: Inhibition of CYP1A2 in human liver microsomes after 10 mins by LC/MS/MS analysis; type: ADME
T1 sequence (P05177 whole entry): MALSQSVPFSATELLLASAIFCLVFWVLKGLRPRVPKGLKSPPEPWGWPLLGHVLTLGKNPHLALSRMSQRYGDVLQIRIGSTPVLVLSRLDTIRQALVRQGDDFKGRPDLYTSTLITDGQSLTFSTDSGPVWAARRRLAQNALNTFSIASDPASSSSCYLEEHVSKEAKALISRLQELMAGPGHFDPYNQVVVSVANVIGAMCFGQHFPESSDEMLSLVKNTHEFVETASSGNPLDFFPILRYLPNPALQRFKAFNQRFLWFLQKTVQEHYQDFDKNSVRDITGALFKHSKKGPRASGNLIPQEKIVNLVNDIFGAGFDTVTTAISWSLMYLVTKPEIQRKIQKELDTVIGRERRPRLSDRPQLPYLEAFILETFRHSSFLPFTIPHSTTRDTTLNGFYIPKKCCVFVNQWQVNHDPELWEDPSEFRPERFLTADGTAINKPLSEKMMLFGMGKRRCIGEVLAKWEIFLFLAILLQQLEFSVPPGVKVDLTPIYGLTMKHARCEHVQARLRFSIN
Summary of the method: (§4)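 Cytochrome P450 isozymes 3A4, 1A2, 2C9, 2C19 and 2D6 were tested for inhibition up to 20 μM, with IC50 reported.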

[15] = Plasma protein binding in CD rat at 5 uM after 4 hrs by rapid equilibrium dialysis method; type: ADME, cell-free; conditions: read-out: PPB (converted)
[16] = test system: Hepatitis C virus; experiment: Antiviral activity against Hepatitis C virus genotype 1b expressing NS4B V105M mutant infected in human HuH7 cells after 48 hrs by luciferase reporter gene assay; type: functional, organism-based, Hepacivirus hominis; conditions: Huh-7, 48 h
[17] = AUC (0 to infinity) in CD rat at 5 mg/kg, po by LC/MS/MS analysis; type: ADME, organism-based; set-up: time infinity, dose 5 mg/kg, route oral; conditions: plasma; summary of the method: as §3
[18] = AUC (0 to infinity) in beagle dog at 5 mg/kg, po by LC/MS/MS analysis; type: ADME, organism-based, Canis lupus familiaris; set-up: time infinity, dose 5 mg/kg, route oral; conditions: plasma; summary of the method: as §3
[19] = Clearance in beagle dog at 1 mg/kg, iv by LC/MS/MS analysis; type: ADME, organism-based, Canis lupus familiaris; set-up: dose 1 mg/kg, route intravenous; conditions: in vivo; summary of the method: as §1
[20] = target: Cytochrome P450 2C19 (Homo sapiens, UniProt P33261); experiment: Inhibition of CYP2C19 in human liver microsomes after 10 mins by LC/MS/MS analysis; type: ADME; summary of the method: as §4
Chain of Cytochrome P450 2C19 (P33261 whole entry): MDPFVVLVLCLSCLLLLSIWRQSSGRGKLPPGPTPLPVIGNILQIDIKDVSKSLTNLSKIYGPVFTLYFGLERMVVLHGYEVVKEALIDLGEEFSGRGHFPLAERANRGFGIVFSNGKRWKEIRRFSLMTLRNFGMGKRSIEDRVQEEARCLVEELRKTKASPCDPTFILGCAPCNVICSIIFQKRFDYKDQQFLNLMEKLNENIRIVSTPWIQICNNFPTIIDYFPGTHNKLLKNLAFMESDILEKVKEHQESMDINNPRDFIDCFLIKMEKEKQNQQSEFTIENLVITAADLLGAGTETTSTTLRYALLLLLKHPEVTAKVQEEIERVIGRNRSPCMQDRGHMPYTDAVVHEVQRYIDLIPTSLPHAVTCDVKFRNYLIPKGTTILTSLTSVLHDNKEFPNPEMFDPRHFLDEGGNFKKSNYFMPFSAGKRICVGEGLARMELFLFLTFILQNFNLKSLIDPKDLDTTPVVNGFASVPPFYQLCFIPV

[21] = Lipophilicity, log D of the compound by chromatographic analysis; type: physicochemical
Summary of the method: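 Lipophilicity was measured chromatographically and reported as ChromLogD; ≥6 replicates.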

[22] = Volume of distribution at steady state in beagle dog at 1 mg/kg, iv by LC/MS/MS analysis; type: ADME, organism-based, Canis lupus familiaris; set-up: dose 1 mg/kg, route intravenous; conditions: in vivo, read-out: Vdss; summary of the method: as §1
[23] = Displacement of [3H]-3-(1-(3-chloro-6-isopropyl-8-(trifluoromethyl)imidazo[1,2-a]pyridine-2-carbonyl)piperidin-4-yl)oxazolidin-2-one from HCV genotype 1b C-terminal His-tagged NS4B (1 to 261 aa) expressed in baculovirus infected SF9 cells after overnight incubation; set-up: species or system Hepatitis C virus subtype 1b
[24] = Clearance in cynomolgus monkey at 1 mg/kg, iv by LC/MS/MS analysis; type: ADME, organism-based, Macaca fascicularis; set-up: dose 1 mg/kg, route intravenous; conditions: in vivo; summary of the method: as §1
[25] = target: Cytochrome P450 2D6 (Homo sapiens, UniProt P10635); experiment: Inhibition of CYP2D6 in human liver microsomes after 10 mins by LC/MS/MS analysis; type: ADME; summary of the method: as §4
Chain of Cytochrome P450 2D6 (P10635 whole entry): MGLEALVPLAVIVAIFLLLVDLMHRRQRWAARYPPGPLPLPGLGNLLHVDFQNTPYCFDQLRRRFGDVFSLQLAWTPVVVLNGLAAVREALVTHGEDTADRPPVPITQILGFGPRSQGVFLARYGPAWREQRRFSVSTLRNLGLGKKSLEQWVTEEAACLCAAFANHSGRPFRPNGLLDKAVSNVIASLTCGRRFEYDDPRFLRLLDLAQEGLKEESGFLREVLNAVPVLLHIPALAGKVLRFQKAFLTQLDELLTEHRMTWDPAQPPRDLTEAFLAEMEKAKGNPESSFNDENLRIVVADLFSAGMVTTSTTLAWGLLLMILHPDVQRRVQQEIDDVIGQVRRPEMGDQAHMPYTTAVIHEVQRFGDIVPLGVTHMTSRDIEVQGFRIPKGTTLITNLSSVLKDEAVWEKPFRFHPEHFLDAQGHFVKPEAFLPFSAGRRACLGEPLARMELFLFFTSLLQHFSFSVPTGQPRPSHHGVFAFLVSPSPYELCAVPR

[26] = Half life in cynomolgus monkey at 1 mg/kg, iv by LC/MS/MS analysis; type: ADME, organism-based, Macaca fascicularis; set-up: dose 1 mg/kg, route intravenous; conditions: in vivo; summary of the method: as §1
[27] = Volume of distribution at steady state in cynomolgus monkey at 1 mg/kg, iv by LC/MS/MS analysis; type: ADME, organism-based, Macaca fascicularis; set-up: dose 1 mg/kg, route intravenous; conditions: in vivo, read-out: Vdss; summary of the method: as §1
[28] = target: Cytochrome P450 2C9 (Homo sapiens, UniProt P11712); experiment: Inhibition of CYP2C9 in human liver microsomes after 10 mins by LC/MS/MS analysis; type: ADME; summary of the method: as §4
Chain of Cytochrome P450 2C9 (P11712 whole entry): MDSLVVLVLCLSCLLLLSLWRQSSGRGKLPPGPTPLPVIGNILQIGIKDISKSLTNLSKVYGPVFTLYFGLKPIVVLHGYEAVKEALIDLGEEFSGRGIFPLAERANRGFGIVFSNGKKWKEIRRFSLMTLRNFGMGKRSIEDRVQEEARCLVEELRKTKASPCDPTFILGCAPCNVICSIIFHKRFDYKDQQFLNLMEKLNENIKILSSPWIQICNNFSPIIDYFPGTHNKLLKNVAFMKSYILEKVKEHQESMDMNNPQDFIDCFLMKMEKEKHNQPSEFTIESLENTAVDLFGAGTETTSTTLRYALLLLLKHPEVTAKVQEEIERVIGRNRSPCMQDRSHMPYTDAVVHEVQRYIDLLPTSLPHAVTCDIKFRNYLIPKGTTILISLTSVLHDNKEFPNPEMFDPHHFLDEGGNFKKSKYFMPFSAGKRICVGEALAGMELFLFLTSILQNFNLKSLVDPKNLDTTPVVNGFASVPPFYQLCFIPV

[29] = Oral bioavailability in beagle dog at 5 mg/kg by LC/MS/MS analysis; type: ADME, organism-based, Canis lupus familiaris; conditions: in vivo; summary of the method: as §3
[30] = Half life in CD rat at 1 mg/kg, iv by LC/MS/MS analysis; type: ADME, organism-based; set-up: dose 1 mg/kg, route intravenous; conditions: in vivo; summary of the method: as §1
[31] = Oral bioavailability in CD-1 mouse at 5 mg/kg by LC/MS/MS analysis; type: ADME, organism-based; conditions: in vivo; summary of the method: as §3
[32] = AUC (0 to infinity) in CD-1 mouse at 5 mg/kg, po by LC/MS/MS analysis; type: ADME, organism-based; set-up: time infinity, dose 5 mg/kg, route oral; conditions: plasma; summary of the method: as §3
[33] = Plasma protein binding in CD-1 mouse at 5 uM after 4 hrs by rapid equilibrium dialysis method; type: ADME, cell-free; conditions: read-out: PPB (converted)
[34] = Clearance in CD-1 mouse at 1 mg/kg, iv by LC/MS/MS analysis; type: ADME, organism-based; set-up: dose 1 mg/kg, route intravenous; conditions: in vivo; summary of the method: as §1
[35] = AUC (0 to infinity) in cynomolgus monkey at 5 mg/kg, po by LC/MS/MS analysis; type: ADME, organism-based, Macaca fascicularis; set-up: time infinity, dose 5 mg/kg, route oral; conditions: plasma; summary of the method: as §3
[36] = Oral bioavailability in CD rat at 5 mg/kg by LC/MS/MS analysis; type: ADME, organism-based; conditions: in vivo; summary of the method: as §3
[37] = test system: Liver microsome; experiment: Drug metabolism in human liver microsomes assessed as generation of reactive metabolites at 10 uM after 30 mins by glutathione-trapping assay; type: ADME; conditions: 0.5 h; summary of the method: as §2
[38] = target: Cytochrome P450 3A4 (Homo sapiens, UniProt P08684); experiment: Inhibition of CYP3A4 in human liver microsomes after 7 mins by LC/MS/MS analysis; type: ADME; summary of the method: as §4
Chain of Cytochrome P450 3A4 (P08684 whole entry): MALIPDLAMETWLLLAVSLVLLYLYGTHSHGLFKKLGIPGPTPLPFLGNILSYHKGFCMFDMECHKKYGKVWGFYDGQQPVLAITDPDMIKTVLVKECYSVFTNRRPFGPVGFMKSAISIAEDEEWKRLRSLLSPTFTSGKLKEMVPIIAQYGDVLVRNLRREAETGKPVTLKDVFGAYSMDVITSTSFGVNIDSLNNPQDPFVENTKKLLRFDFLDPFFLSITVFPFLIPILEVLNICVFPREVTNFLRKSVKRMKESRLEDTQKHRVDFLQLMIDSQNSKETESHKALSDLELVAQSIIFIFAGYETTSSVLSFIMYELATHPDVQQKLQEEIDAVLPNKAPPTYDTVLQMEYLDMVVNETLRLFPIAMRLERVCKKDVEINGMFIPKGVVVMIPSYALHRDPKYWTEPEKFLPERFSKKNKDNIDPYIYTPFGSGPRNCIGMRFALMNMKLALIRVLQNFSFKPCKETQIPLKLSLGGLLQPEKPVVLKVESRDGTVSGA

[39] = Volume of distribution at steady state in CD-1 mouse at 1 mg/kg, iv by LC/MS/MS analysis; type: ADME, organism-based; set-up: dose 1 mg/kg, route intravenous; conditions: in vivo, read-out: Vdss; summary of the method: as §1

Question: Which results are given for O=C(c1nn2c(C(F)(F)F)cc(C3CC3)cc2c1Cl)N1CCN([C@H]2C[C@@H]3C[C@@H]3[C@@H]2O)C(=O)C1?
Answer: fraction unbound at 4 h, 5 µM [1]: 0.06; fraction unbound at 4 h, 5 µM [2]: 0.07; solubility [3]: 0.31 mg/mL (≈ 642 µM); EC50 [4]: 0.6 nM; EC50 [5]: 5 nM; clearance [6]: 1.5 L/h/kg; EC50 [7]: 0.3 nM; Stability [8]: Stable; bioavailability [9]: 97%; half-life [10]: 0.4 h; half-life [11]: 2 h; fraction unbound at 4 h, 5 µM [12]: 0.09; Vd [13]: 2 L/kg; IC50 [14]: > 20000 nM; fraction unbound at 4 h, 5 µM [15]: 0.04; EC50 [16]: 38 nM; AUC(0-inf) [17]: 3.1 µg·h/mL; AUC(0-inf) [18]: 25 µg·h/mL; clearance [19]: 0.36 L/h/kg; IC50 [20]: > 20000 nM; chromatographic logD [21]: 4.6; Vd [22]: 0.7 L/kg; IC50 [23]: 8 nM; clearance [24]: 0.18 L/h/kg; IC50 [25]: > 20000 nM; half-life [26]: 4 h; Vd [27]: 0.7 L/kg; IC50 [28]: > 20000 nM; bioavailability [29]: > 100%; half-life [30]: 2 h; bioavailability [31]: 12%; AUC(0-inf) [32]: 1 µg·h/mL; fraction unbound at 4 h, 5 µM [33]: 0.03; clearance [34]: 1.14 L/h/kg; AUC(0-inf) [35]: 25 µg·h/mL; bioavailability [36]: 92%; Stability [37]: Stable; IC50 [38]: > 20000 nM; Vd [39]: 0.6 L/kg
